# In ChEMBL document CHEMBL1156597, “Structure-activity relationship of kahalalide F synthetic analogues” (J Med Chem, 2008):
# Assays:
# [1] = tested on: DU-145; experiment: Cytotoxicity against human DU145 cells after 48 hrs by SRB assay; assay type: functional, cell-based; settings: Homo sapiens, DU-145, 48 h; for CC50: read-out: LC50 (the source's name)
# Procedure, shortened: (§1)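 Cells grown in RPMI 1640 with 10% FBS and penicillin/streptomycin at 37 °C and 5% CO₂, trypsinized, then seeded at 5 × 10³/well. After 18 h drug-free attachment, samples in DMSO/EtOH/PBS (0.5:0.5:99) were added for 48 h continuous exposure. Cells were fixed with cold TCA (1 h, 4 °C) and stained with SRB (10 min). Tris-solubilized stain read at 490 nm. Triplicate wells, mean ± SD; GI₅₀ derived.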
# [2] = tested on: LoVo; experiment: Cytotoxicity against human LoVo cells after 48 hrs by SRB assay; assay type: functional; settings: for CC50: read-out: LC50 (the source's name)
# [3] = tested on: LoVo; experiment: Cytotoxicity against human doxorubicin resistant LoVo cells after 48 hrs by SRB assay; assay type: functional; settings: for CC50: read-out: LC50 (the source's name); procedure, shortened: as §1
# [4] = tested on: HT-29; experiment: Cytotoxicity against human HT29 cells after 48 hrs by SRB assay; assay type: functional, cell-based; settings: Homo sapiens, HT-29, 48 h; for CC50: read-out: LC50 (the source's name); procedure, shortened: as §1
# [5] = tested on: HeLa; experiment: Cytotoxicity against human HeLa cells after 48 hrs by SRB assay; assay type: functional; settings: for CC50: read-out: LC50 (the source's name); procedure, shortened: as §1
# [6] = tested on: PANC-1; experiment: Cytotoxicity against human PANC1 cells after 48 hrs by SRB assay; assay type: functional; settings: PANC-1, 48 h; for CC50: read-out: LC50 (the source's name); procedure, shortened: as §1
# [7] = tested on: SK-BR-3; experiment: Cytotoxicity against human SKBR3 cells after 48 hrs by SRB assay; assay type: functional; settings: SK-BR-3, 48 h; for CC50: read-out: LC50 (the source's name); procedure, shortened: as §1
# [8] = tested on: LNCaP; experiment: Cytotoxicity against human LNcaP cells after 48 hrs by SRB assay; assay type: functional; settings: for CC50: read-out: LC50 (the source's name); procedure, shortened: as §1
# [9] = Cytotoxicity against human HeLa-APL cells after 48 hrs by SRB assay; assay type: functional; procedure, shortened: as §1
# [10] = Cytotoxicity against human IGROV-ET cells after 48 hrs by SRB assay; assay type: functional; settings: for CC50: read-out: LC50 (the source's name); procedure, shortened: as §1
# [11] = tested on: K562; experiment: Cytotoxicity against human K562 cells after 48 hrs by SRB assay; assay type: functional; settings: K562, 48 h; for CC50: read-out: LC50 (the source's name); procedure, shortened: as §1
# [12] = tested on: A549; experiment: Cytotoxicity against human A549 cells after 48 hrs by SRB assay; assay type: functional, cell-based; settings: Homo sapiens, A549, 48 h; procedure, shortened: as §1
# [13] = Cytotoxicity against human IGROV cells after 48 hrs by SRB assay; assay type: functional; settings: for CC50: read-out: LC50 (the source's name); procedure, shortened: as §1
# [14] = tested on: SK-MEL-28; experiment: Cytotoxicity against human SK-MEL-28 cells after 48 hrs by SRB assay; assay type: functional, cell-based; settings: Homo sapiens, SK-MEL-28, 48 h; for CC50: read-out: LC50 (the source's name); procedure, shortened: as §1
compound,measurement,setting,value
C/C=C1\NC(=O)[C@H](Cc2ccccc2)NC(=O)[C@@H](C(C)C)NC(=O)[C@@H]([C@H](C)CC)NC(=O)[C@H](NC(=O)[C@H](NC(=O)[C@H](CCCNC(=O)CCCC[C@@H]2SC[C@@H]3NC(=O)N[C@@H]32)NC(=O)[C@H]2CCCN2C(=O)[C@H](NC(=O)[C@@H](NC(=O)[C@@H](NC(=O)[C@H](NC(=O)CCCC(C)C)C(C)C)[C@@H](C)O)C(C)C)C(C)C)[C@H](C)CC)[C@H](C)OC(=O)[C@H](C(C)C)NC1=O,GI50,[1],836 nM
same,GI50,[1]; read-out: GI50,854 nM
same,CC50,[1],814 nM
same,GI50,[2],317 nM
same,TGI,[2],303 nM
same,CC50,[2],288 nM
same,GI50,[3],328 nM
same,TGI,[3],354 nM
same,CC50,[3],2180 nM
same,GI50,[4],362 nM
same,TGI,[4],316 nM
same,CC50,[4],164 nM
same,GI50,[5],382 nM
same,TGI,[5],580 nM
same,CC50,[5],716 nM
same,GI50,[6],1990 nM
same,TGI,[6],2360 nM
same,CC50,[6],2010 nM
same,TGI,[7],267 nM
same,GI50,[7]; read-out: GI50,322 nM
same,CC50,[7],90.5 nM
same,GI50,[8],816 nM
same,TGI,[8],810 nM
same,CC50,[8],805 nM
same,GI50,[9],985 nM
same,LC50 (concentration giving 50% net cell kill),[9],996 nM
same,TGI,[9],989 nM
same,GI50,[10],488 nM
same,GI50,[10]; read-out: GI50,618 nM
same,CC50,[10],385 nM
same,CC50,[11],1680 nM
same,LC50,[12],128 nM
same,GI50,[13],351 nM
same,GI50,[13]; read-out: GI50,369 nM
same,CC50,[13],342 nM
same,GI50,[14],974 nM
same,GI50,[14]; read-out: GI50,959 nM
same,CC50,[14],974 nM
C/C=C1\NC(=O)[C@H](Cc2ccccc2)NC(=O)[C@@H](C(C)C)NC(=O)[C@@H]([C@H](C)CC)NC(=O)[C@H](NC(=O)[C@H](NC(=O)[C@H](CCCN)NC(=O)[C@H]2CCCN2C(=O)[C@H](NC(=O)[C@@H](NC(=O)[C@@H](NC(=O)[C@H](NC(=O)CC[C@@H](C)CC)C(C)C)[C@@H](C)OC(=O)C(F)(F)F)C(C)C)C(C)C)[C@H](C)CC)[C@H](C)OC(=O)[C@H](C(C)C)NC1=O,GI50,[1],752 nM
same,GI50,[1]; read-out: GI50,617 nM
same,CC50,[1],914 nM
same,GI50,[2],212 nM
same,TGI,[2],257 nM
same,CC50,[2],310 nM
same,GI50,[3],189 nM
same,TGI,[3],222 nM
same,CC50,[3],1400 nM
same,GI50,[4],241 nM
same,TGI,[4],257 nM
same,CC50,[4],271 nM
same,GI50,[5],294 nM
same,TGI,[5],553 nM
same,CC50,[5],818 nM
same,GI50,[6],1430 nM
same,TGI,[6],1660 nM
same,CC50,[6],1660 nM
same,TGI,[7],218 nM
same,GI50,[7]; read-out: GI50,203 nM
same,CC50,[7],141 nM
same,GI50,[8],610 nM
same,TGI,[8],1020 nM
same,CC50,[8],1400 nM
same,GI50,[9],499 nM
same,LC50 (concentration giving 50% net cell kill),[9],892 nM
same,TGI,[9],745 nM
same,GI50,[10],191 nM
same,GI50,[10]; read-out: GI50,231 nM
same,CC50,[10],468 nM
same,CC50,[11],181 nM
same,GI50,[12],882 nM
same,LC50,[12],101 nM
same,GI50,[12]; read-out: GI50,7700 nM
same,GI50,[13],345 nM
same,GI50,[13]; read-out: GI50,287 nM
same,CC50,[13],508 nM
same,GI50,[14],772 nM
same,GI50,[14]; read-out: GI50,716 nM
same,CC50,[14],839 nM
C/C=C1\NC(=O)[C@H](Cc2ccccc2Cl)NC(=O)[C@@H](C(C)C)NC(=O)[C@@H]([C@H](C)CC)NC(=O)[C@H](NC(=O)[C@H](NC(=O)[C@H](CCCN)NC(=O)[C@H]2CCCN2C(=O)[C@H](NC(=O)[C@@H](NC(=O)[C@@H](NC(=O)[C@H](NC(=O)CCCC(C)C)C(C)C)[C@@H](C)O)C(C)C)C(C)C)[C@H](C)CC)[C@H](C)OC(=O)[C@H](C(C)C)NC1=O,GI50,[1],391 nM
same,GI50,[1]; read-out: GI50,180 nM
same,CC50,[1],670 nM
same,GI50,[2],43.4 nM
same,TGI,[2],63.5 nM
same,CC50,[2],111 nM
same,GI50,[3],44.3 nM
same,TGI,[3],46.9 nM
same,CC50,[3],85.1 nM
same,GI50,[4],89 nM
same,TGI,[4],113 nM
same,CC50,[4],144 nM
same,GI50,[5],274 nM
same,TGI,[5],506 nM
same,CC50,[5],889 nM
same,GI50,[6],1510 nM
same,TGI,[6],1700 nM
same,CC50,[6],1700 nM
same,GI50,[7],56.8 nM
same,GI50,[7]; read-out: GI50,54.9 nM
same,CC50,[7],111 nM
same,GI50,[8],92.8 nM
same,TGI,[8],359 nM
same,CC50,[8],832 nM
same,GI50,[9],312 nM
same,LC50 (concentration giving 50% net cell kill),[9],931 nM
same,TGI,[9],533 nM
same,GI50,[10],142 nM
same,GI50,[10]; read-out: GI50,97.3 nM
same,CC50,[10],196 nM
same,GI50,[11],1850 nM
same,TGI,[11],1850 nM
same,CC50,[11],1850 nM
same,GI50,[12],659 nM
same,LC50,[12],1040 nM
same,GI50,[12]; read-out: GI50,418 nM
same,GI50,[13],118 nM
same,GI50,[13]; read-out: GI50,72.3 nM
same,CC50,[13],204 nM
same,GI50,[14],638 nM
same,GI50,[14]; read-out: GI50,386 nM
same,CC50,[14],1050 nM
